Laboratory results: ChEMBL document CHEMBL1156765, “Novel organic proteasome inhibitors identified by virtual and in vitro screening” (J Med Chem, 2010)
One block for each compound: values may come before it. Activity calls are given as the source filed them. The rule behind the calls is not given here.

How the values were obtained:
[1] = Inhibition of chymotrypsin-like activity of rabbit 20S proteasome at pH 8 after 15 mins; parameters: species or system Oryctolagus cuniculus
Method in brief: (§1)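 Rabbit 20S proteasome held with inhibitor for 15 min at pH 8, 37 °C. The matching fluorogenic substrate was then added to read the remaining chymotrypsin-like, post-acid or trypsin-like activity. Results are reported as IC50, or as % inhibition at a single inhibitor concentration of 50 or 100 μM.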

[2] = species on record: Oryctolagus cuniculus; assay: Inhibition of post-acid activity of rabbit 20S proteasome at 100 uM at pH 8 after 15 mins; method in brief: as §1
[3] = species on record: Oryctolagus cuniculus; assay: Inhibition of post-acid activity of rabbit 20S proteasome at 50 uM at pH 8 after 15 mins; method in brief: as §1
[4] = Inhibition of trypsin-like activity of rabbit 20S proteasome at pH 8 after 15 mins; parameters: species or system Oryctolagus cuniculus; method in brief: as §1
[5] = species on record: Oryctolagus cuniculus; assay: Inhibition of trypsin-like activity of rabbit 20S proteasome at 100 uM at pH 8 after 15 mins; method in brief: as §1
[6] = species on record: Oryctolagus cuniculus; assay: Inhibition of chymotrypsin-like activity of rabbit 20S proteasome at 50 uM at pH 8 after 15 mins; method in brief: as §1
[7] = test system: HEK293; assay: Cytotoxicity against human HEK293 cells after 48 hrs by XTT assay; format: functional, cell-based; conditions: HEK293, 48 h
[8] = Inhibition of post-acid activity of rabbit 20S proteasome at pH 8 after 15 mins; parameters: species or system Oryctolagus cuniculus; method in brief: as §1
[9] = test system: HeLa; assay: Cytotoxicity against human HeLa cells after 48 hrs by XTT assay; format: functional, cell-based
[10] = target: T1, Calpain-1 catalytic subunit (Homo sapiens) (UniProt P07384); assay: Inhibition of cytosolic calpain 1 at 100 uM at pH 7.2
T1 sequence (whole entry): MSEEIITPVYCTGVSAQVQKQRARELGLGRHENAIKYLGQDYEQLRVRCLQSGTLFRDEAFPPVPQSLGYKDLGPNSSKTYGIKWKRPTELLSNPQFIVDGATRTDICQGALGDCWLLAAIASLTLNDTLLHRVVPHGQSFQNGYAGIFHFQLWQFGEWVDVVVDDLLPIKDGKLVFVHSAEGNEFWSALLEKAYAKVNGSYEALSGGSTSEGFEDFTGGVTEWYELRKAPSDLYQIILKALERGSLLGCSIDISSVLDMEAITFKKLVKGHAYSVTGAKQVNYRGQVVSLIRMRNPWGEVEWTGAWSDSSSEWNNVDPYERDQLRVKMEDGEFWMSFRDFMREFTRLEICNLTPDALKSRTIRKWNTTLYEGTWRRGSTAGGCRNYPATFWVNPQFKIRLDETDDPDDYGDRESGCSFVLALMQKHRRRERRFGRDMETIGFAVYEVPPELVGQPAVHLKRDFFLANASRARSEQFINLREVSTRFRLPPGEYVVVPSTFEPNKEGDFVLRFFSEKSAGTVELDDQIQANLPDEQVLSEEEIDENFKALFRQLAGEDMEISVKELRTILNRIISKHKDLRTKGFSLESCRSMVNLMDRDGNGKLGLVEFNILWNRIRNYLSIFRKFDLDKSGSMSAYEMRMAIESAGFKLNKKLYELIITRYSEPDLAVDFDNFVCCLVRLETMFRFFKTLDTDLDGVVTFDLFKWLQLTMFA

[11] = target: T1, Calpain-1 catalytic subunit (Homo sapiens); assay: Inhibition of cytosolic calpain 1 at 50 uM at pH 7.2
[12] = species on record: Oryctolagus cuniculus; assay: Inhibition of chymotrypsin-like activity of rabbit 20S proteasome at 100 uM at pH 8 after 15 mins; method in brief: as §1
[13] = species on record: Oryctolagus cuniculus; assay: Inhibition of trypsin-like activity of rabbit 20S proteasome at 50 uM at pH 8 after 15 mins; method in brief: as §1

- IC50 ([1]; read-out: IC50): > 50 µM
- inhibition [2]: 63%
Structure (SMILES): CC(C)(C)c1ccc(C(=O)Nc2ccc(S(=O)(=O)N3CCCCCC3)cc2)cc1

- IC50 [1]: Not Active
- inhibition [3]: 52%
Structure (SMILES): Cc1ccc(-c2nnc(Nc3ccccc3)c3ccccc23)cc1S(=O)(=O)NCC1CCCO1 (stereo not drawn)

- IC50 [1]: Not Active
- inhibition [2]: 45%
- IC50 ([4]; read-out: IC50): 25.6 µM
Structure (SMILES): CCc1ccc(-c2cc(C(=O)Nc3ccc(S(=O)(=O)NC(C)=O)cc3)c3ccccc3n2)cc1

- IC50 [1]: Not Active
- inhibition [5]: 13%
- inhibition [3]: 54%
Structure (SMILES): Cc1ccccc1C(=O)Nc1ccc(S(=O)(=O)NCc2ccccc2)cc1

- inhibition [6]: 35%
- IC50 ([8]; read-out: IC50): 39 µM
- inhibition [5]: 63%
Structure (SMILES): CCOC(=O)CNS(=O)(=O)c1cc(-c2nnc(Nc3cccc(O)c3)c3ccccc23)ccc1C
- EC50 [7]: 13.9 µM

- Activity [10]: inactive
- IC50 ([8]; read-out: IC50): 8 µM
- IC50 ([1]; read-out: IC50): 18.9 µM
- Activity [11]: inactive
Structure (SMILES): CCCN(CCC)S(=O)(=O)c1ccc(NC(=O)c2ccc(C(C)(C)C)cc2)cc1
- EC50 [7]: < 5 µM
- EC50 [9]: 9 µM

- Activity [10]: inactive
- IC50 ([8]; read-out: IC50): 10 µM
- IC50 ([1]; read-out: IC50): 1.9 µM
- IC50 ([4]; read-out: IC50): 4.5 µM
- Activity [11]: inactive
Structure (SMILES): C=CCN(CC=C)S(=O)(=O)c1ccc(NC(=O)c2ccc(C(C)(C)C)cc2)cc1
- EC50 [7]: 9.7 µM
- EC50 [9]: 12.3 µM

- inhibition [12]: 87%
- IC50 ([8]; read-out: IC50): > 25 µM
Structure (SMILES): CCN(CC)S(=O)(=O)c1ccc(NC(=O)c2ccc(C(C)(C)C)cc2)cc1

- IC50 ([8]; read-out: IC50): 9 µM
- IC50 ([1]; read-out: IC50): 10.8 µM
Structure (SMILES): COc1ccc(N2CCN(C(=S)Nc3ccc([N+](=O)[O-])cc3)CC2)cc1
- EC50 [7]: 50 µM

- inhibition [13]: 44%
- IC50 ([1]; read-out: IC50): 28.3 µM
- inhibition [3]: 29%
Structure (SMILES): Cc1ccc(-c2nnc(Nc3cccc(O)c3)c3ccccc23)cc1S(=O)(=O)NC(C)(C)C
- EC50 [7]: 10.4 µM

- IC50 [1]: Not Active
- IC50 [4]: Not Active
- inhibition [3]: 52%
Structure (SMILES): CC(C)(C)c1ccc(/C=C/C(=O)N2CCN(c3ccc([N+](=O)[O-])cc3)CC2)cc1

- inhibition [13]: 45%
- IC50 [1]: Not Active
- inhibition [2]: 42%
Structure (SMILES): CCOc1ccc(-c2cc(C(=O)Nc3ccc(S(=O)(=O)NC(C)=O)cc3)c3ccccc3n2)cc1

- IC50 ([8]; read-out: IC50): 12.4 µM
- IC50 ([1]; read-out: IC50): 11.7 µM
Structure (SMILES): COc1ccc(NC(=O)C23CC4CC(C2)CC(C(=O)Nc2ccc(OC)cc2)(C4)C3)cc1

Structure (SMILES): CC(=O)NS(=O)(=O)c1ccc(NC(=O)c2cc(-c3ccc(Cl)s3)nc3ccccc23)cc1
- EC50 [7]: 75 µM
- EC50 [9]: 100 µM

- IC50 [1]: Not Active
- IC50 [4]: Not Active
- inhibition [3]: 49%
Structure (SMILES): CC(C)(C)c1ccc(OCC(=O)N2CCN(c3ccc([N+](=O)[O-])cc3)CC2)c(Br)c1

- IC50 ([8]; read-out: IC50): 50 µM
- IC50 ([1]; read-out: IC50): 26.2 µM
Structure (SMILES): COc1ccc(NC(=O)C23CC4CC(C2)CC(c2ccc(C)cc2)(C4)C3)cc1

- inhibition [6]: 70.1%
- IC50 [8]: Not Active
Structure (SMILES): O=C(Nc1ccc(S(=O)(=O)NCc2ccccc2)cc1)c1cc(-c2cccs2)nc2ccccc12

- inhibition [6]: 40%
- IC50 [8]: Not Active
Structure (SMILES): COc1ccc(N2CCN(C(=O)COc3ccc(C(C)(C)C)cc3)CC2)c([N+](=O)[O-])c1

- IC50 ([8]; read-out: IC50): 14.8 µM
- IC50 ([1]; read-out: IC50): 35.4 µM
- IC50 ([4]; read-out: IC50): 67.8 µM
Structure (SMILES): Cc1ccc(-c2nnc(Nc3cccc(O)c3)c3ccccc23)cc1S(=O)(=O)NC(C)(C)CO
